Reference: ChEMBL document CHEMBL3616437, “Thiazole compounds with activity against Cryptococcus gattii and Cryptococcus neoformans in vitro” (Eur J Med Chem, 2015)
The source made the active and inactive calls. The calls are words filed in the database; no cut-off is given here.

Key:
[1] = system: Cryptococcus gattii species complex; assay: Ratio of compound MIC for Cryptococcus gattii L27/01 in presence of fluconazole to compound MIC for Cryptococcus gattii L27/01 in absence of fluconazole by checkerboard microtiter test; format: functional, Cryptococcus bacillisporus
Method in brief: (§1)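 Checkerboard microdilution: eight two-fold dilutions of test compound (0.11 to 15.6 µM) crossed with amphotericin B (0.025 to 3.9 µM, in DMSO) or fluconazole (0.48 to 62.5 µM, in water). Inoculum per CLSI M27-A3 in RPMI-MOPS pH 7.0, 1-5 x10^3 cells/mL. Growth 48 to 72 h. Effective MIC is the combination concentration giving complete inhibition. FICs derived from MICs in combination versus alone.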

[2] = system: Cryptococcus gattii species complex; assay: Ratio of compound MIC for Cryptococcus gattii L24/01 in presence of amphotericin B to compound MIC for Cryptococcus gattii L24/01 in absence of amphotericin B by checkerboard microtiter test; format: functional, Cryptococcus bacillisporus; method in brief: as §1
Cryptococcus neoformans [3] = assay: Ratio of compound MIC for Cryptococcus neoformans 5396 in presence of fluconazole to compound MIC for Cryptococcus neoformans 5396 in absence of fluconazole by checkerboard microtiter test; format: functional; method in brief: as §1
[4] = system: Cryptococcus gattii species complex; assay: Ratio of compound MIC for Cryptococcus gattii 23/10993 in presence of fluconazole to compound MIC for Cryptococcus gattii 23/10993 in absence of fluconazole by checkerboard microtiter test; format: functional, Cryptococcus bacillisporus; method in brief: as §1
Cryptococcus neoformans [5] = assay: Ratio of compound MIC for Cryptococcus neoformans 28JF in presence of fluconazole to compound MIC for Cryptococcus neoformans 28JF in absence of fluconazole by checkerboard microtiter test; format: functional; method in brief: as §1
Cryptococcus gattii [6] = assay: Ratio of compound MIC for Cryptococcus gattii ATCC 24065 in presence of fluconazole to compound MIC for Cryptococcus gattii ATCC 24065 in absence of fluconazole by checkerboard microtiter test
[7] = system: Cryptococcus gattii species complex; assay: Ratio of compound MIC for Cryptococcus gattii 547/OTTI-97-PI-10 in presence of amphotericin B to compound MIC for Cryptococcus gattii 547/OTTI-97-PI-10 in absence of amphotericin B by checkerboard microtiter test; format: functional, Cryptococcus bacillisporus; method in brief: as §1
Cryptococcus neoformans [8] = assay: Ratio of compound MIC for Cryptococcus neoformans 5396 in presence of amphotericin B to compound MIC for Cryptococcus neoformans 5396 in absence of amphotericin B by checkerboard microtiter test; format: functional; method in brief: as §1
[9] = system: Cryptococcus gattii species complex; assay: Ratio of compound MIC for Cryptococcus gattii 1913ER in presence of fluconazole to compound MIC for Cryptococcus gattii 1913ER in absence of fluconazole by checkerboard microtiter test; format: functional, Cryptococcus bacillisporus; method in brief: as §1
[10] = system: Cryptococcus gattii species complex; assay: Ratio of compound MIC for Cryptococcus gattii 135L/03 in presence of fluconazole to compound MIC for Cryptococcus gattii 135L/03 in absence of fluconazole by checkerboard microtiter test; format: functional, Cryptococcus bacillisporus; method in brief: as §1
Cryptococcus neoformans [11] = assay: Ratio of compound MIC for Cryptococcus neoformans ATCC 24067 in presence of amphotericin B to compound MIC for Cryptococcus neoformans ATCC 24067 in absence of amphotericin B by checkerboard microtiter test; format: functional; method in brief: as §1
[12] = system: Cryptococcus gattii species complex; assay: Ratio of compound MIC for Cryptococcus gattii 23/10993 in presence of amphotericin B to compound MIC for Cryptococcus gattii 23/10993 in absence of amphotericin B by checkerboard microtiter test; format: functional, Cryptococcus bacillisporus; method in brief: as §1
Cryptococcus neoformans [13] = assay: Ratio of compound MIC for Cryptococcus neoformans VM-MCMMPI in presence of fluconazole to compound MIC for Cryptococcus neoformans VM-MCMMPI in absence of fluconazole by checkerboard microtiter test; format: functional; method in brief: as §1
Cryptococcus neoformans [14] = assay: Ratio of compound MIC for Cryptococcus neoformans WP in presence of amphotericin B to compound MIC for Cryptococcus neoformans WP in absence of amphotericin B by checkerboard microtiter test; format: functional; method in brief: as §1
[15] = system: Cryptococcus gattii species complex; assay: Antifungal activity against Cryptococcus gattii 196L/03 assessed as reduction in ergosterol content at MIC after 24 hrs by spectrophotometric analysis; format: functional, organism-based; details: Cryptococcus bacillisporus
Method in brief: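 Pellet washed and weighed, then saponified in 25% ethanolic KOH at 85°C for 1 h. Extracted with water and n-heptane, read at 282 and 230 nm. Ergosterol taken from a standard curve and expressed as % of growth control.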

[16] = system: Cryptococcus gattii species complex; assay: Ratio of compound MIC for Cryptococcus gattii ICB181 in presence of amphotericin B to compound MIC for Cryptococcus gattii ICB181 in absence of amphotericin B by checkerboard microtiter test; format: functional, Cryptococcus bacillisporus; method in brief: as §1
Cryptococcus neoformans [17] = assay: Ratio of compound MIC for Cryptococcus neoformans WP in presence of fluconazole to compound MIC for Cryptococcus neoformans WP in absence of fluconazole by checkerboard microtiter test; format: functional; method in brief: as §1
Cryptococcus neoformans [18] = assay: Ratio of compound MIC for Cryptococcus neoformans F10 in presence of amphotericin B to compound MIC for Cryptococcus neoformans F10 in absence of amphotericin B by checkerboard microtiter test; format: functional; method in brief: as §1
[19] = system: Cryptococcus gattii species complex; assay: Ratio of compound MIC for Cryptococcus gattii 135L/03 in presence of amphotericin B to compound MIC for Cryptococcus gattii 135L/03 in absence of amphotericin B by checkerboard microtiter test; format: functional, Cryptococcus bacillisporus
[20] = system: Cryptococcus bacillisporus; assay: Ratio of compound MIC for Cryptococcus gattii ATCC 32608 in presence of amphotericin B to compound MIC for Cryptococcus gattii ATCC 32608 in absence of amphotericin B by checkerboard microtiter test; format: functional; method in brief: as §1
Cryptococcus gattii [21] = assay: Ratio of compound MIC for Cryptococcus gattii ATCC 24065 in presence of amphotericin B to compound MIC for Cryptococcus gattii ATCC 24065 in absence of amphotericin B by checkerboard microtiter test
Cryptococcus neoformans [22] = assay: Ratio of compound MIC for Cryptococcus neoformans ATCC 28957 in presence of amphotericin B to compound MIC for Cryptococcus neoformans ATCC 28957 in absence of amphotericin B by checkerboard microtiter test; format: functional; method in brief: as §1
[23] = system: Cryptococcus gattii species complex; assay: Ratio of compound MIC for Cryptococcus gattii ICB181 in presence of fluconazole to compound MIC for Cryptococcus gattii ICB181 in absence of fluconazole by checkerboard microtiter test; format: functional, Cryptococcus bacillisporus; method in brief: as §1
[24] = system: Cryptococcus gattii species complex; assay: Ratio of compound MIC for Cryptococcus gattii L27/01 in presence of amphotericin B to compound MIC for Cryptococcus gattii L27/01 in absence of amphotericin B by checkerboard microtiter test; format: functional, Cryptococcus bacillisporus; method in brief: as §1
[25] = system: Cryptococcus gattii species complex; assay: Ratio of compound MIC for Cryptococcus gattii 1913ER in presence of amphotericin B to compound MIC for Cryptococcus gattii 1913ER in absence of amphotericin B by checkerboard microtiter test; format: functional, Cryptococcus bacillisporus; method in brief: as §1
[26] = system: Cryptococcus gattii species complex; assay: Ratio of compound MIC for Cryptococcus gattii L28/02 in presence of fluconazole to compound MIC for Cryptococcus gattii L28/02 in absence of fluconazole by checkerboard microtiter test; format: functional, Cryptococcus bacillisporus; method in brief: as §1
Cryptococcus neoformans [27] = assay: Ratio of compound MIC for Cryptococcus neoformans ATCC 28957 in presence of fluconazole to compound MIC for Cryptococcus neoformans ATCC 28957 in absence of fluconazole by checkerboard microtiter test; format: functional; method in brief: as §1
[28] = system: Cryptococcus gattii species complex; assay: Ratio of compound MIC for Cryptococcus gattii LMM818 in presence of amphotericin B to compound MIC for Cryptococcus gattii LMM818 in absence of amphotericin B by checkerboard microtiter test; format: functional, Cryptococcus bacillisporus; method in brief: as §1
Cryptococcus neoformans [29] = assay: Ratio of compound MIC for Cryptococcus neoformans 27JF in presence of fluconazole to compound MIC for Cryptococcus neoformans 27JF in absence of fluconazole by checkerboard microtiter test; format: functional; method in brief: as §1

Row | Compound | fractional inhibitory concentration index (FICI) [1] | fractional inhibitory concentration index (FICI) [2] | fractional inhibitory concentration index (FICI) (Cryptococcus neoformans [3]) | fractional inhibitory concentration index (FICI) [4] | fractional inhibitory concentration index (FICI) (Cryptococcus neoformans [5]) | fractional inhibitory concentration index (FICI) (Cryptococcus gattii [6]) | fractional inhibitory concentration index (FICI) [7] | fractional inhibitory concentration index (FICI) (Cryptococcus neoformans [8]) | fractional inhibitory concentration index (FICI) [9] | fractional inhibitory concentration index (FICI) [10] | fractional inhibitory concentration index (FICI) (Cryptococcus neoformans [11]) | fractional inhibitory concentration index (FICI) [12] | fractional inhibitory concentration index (FICI) (Cryptococcus neoformans [13]) | fractional inhibitory concentration index (FICI) (Cryptococcus neoformans [14]) | fractional inhibitory concentration index (FICI) [16] | fractional inhibitory concentration index (FICI) (Cryptococcus neoformans [17]) | fractional inhibitory concentration index (FICI) (Cryptococcus neoformans [18]) | fractional inhibitory concentration index (FICI) [19] | fractional inhibitory concentration index (FICI) [20] | fractional inhibitory concentration index (FICI) (Cryptococcus gattii [21]) | further results
1 | COc1ccc(-c2csc(N/N=C(\C)CCO)n2)cc1 | 2.14 | 4.98 | 1.32 | 2.28 | 1.47 | 0.88 | 2.98 | 1.58 | 2.47 | 2.38 | 2.78 | 3.51 | 4.33 | 2.78 | 9.55 | 2.32 | 2.47 | 4.98 | 3.14 | 2.98 | Activity [15]: inactive; fractional inhibitory concentration index (FICI) (Cryptococcus neoformans [22]): 1.98; fractional inhibitory concentration index (FICI) [23]: 1.99; fractional inhibitory concentration index (FICI) [24]: 4.61; fractional inhibitory concentration index (FICI) [25]: 2.78; fractional inhibitory concentration index (FICI) [26]: 1.01; fractional inhibitory concentration index (FICI) (Cryptococcus neoformans [27]): 2.28; fractional inhibitory concentration index (FICI) [28]: 4.98; fractional inhibitory concentration index (FICI) (Cryptococcus neoformans [29]): 7.44
2 | OC(Cn1cncn1)(Cn1cncn1)c1ccc(F)cc1F [FLUCONAZOLE] |  |  |  |  |  |  |  |  |  |  |  |  |  |  |  |  |  |  |  |  | Activity [15]: Active
3 | C[C@@H]1[C@H](O)[C@@H](C)/C=C/C=C/C=C/C=C/C=C/C=C/C=C/[C@H](O[C@@H]2O[C@H](C)[C@@H](O)[C@H](N)[C@@H]2O)C[C@@H]2O[C@](O)(C[C@@H](O)C[C@@H](O)[C@H](O)CC[C@@H](O)C[C@@H](O)CC(=O)O[C@H]1C)C[C@H](O)[C@H]2C(=O)O [AMPHOTERICIN B] |  |  |  |  |  |  |  |  |  |  |  |  |  |  |  |  |  |  |  |  | Activity [15]: inactive
4 | C(=N\Nc1nc(-c2ccccc2)cs1)/C1CCCCC1 | 4.23 | 4.87 | 2.4 | 1.47 | 1.99 | 1.58 | 4.74 | 1.15 | 2.09 | 2.47 | 2.67 | 2.67 | 4.47 | 2.41 | 4.98 | 2.47 | 2.62 | 2.67 | 2.58 | 1.72 | fractional inhibitory concentration index (FICI) (Cryptococcus neoformans [22]): 1.09; fractional inhibitory concentration index (FICI) [23]: 2.58; fractional inhibitory concentration index (FICI) [24]: 1.34; fractional inhibitory concentration index (FICI) [25]: 1.47; fractional inhibitory concentration index (FICI) [26]: 2.47; fractional inhibitory concentration index (FICI) (Cryptococcus neoformans [27]): 4.47; fractional inhibitory concentration index (FICI) [28]: 2.58; fractional inhibitory concentration index (FICI) (Cryptococcus neoformans [29]): 6.8
5 | COc1ccc(-c2csc(N/N=C/C3CCCCC3)n2)cc1 | 1.18 | 2.38 | 3.48 | 2.46 | 4.59 | 2.43 | 2.58 | 2.07 | 2.46 | 2.71 | 2.36 | 2.36 | 4.46 | 1.46 | 1.73 | 2.21 | 1.46 | 1.46 | 2.78 | 2 | fractional inhibitory concentration index (FICI) (Cryptococcus neoformans [22]): 2.07; fractional inhibitory concentration index (FICI) [23]: 4.46; fractional inhibitory concentration index (FICI) [24]: 2.66; fractional inhibitory concentration index (FICI) [25]: 1.75; fractional inhibitory concentration index (FICI) [26]: 4.38; fractional inhibitory concentration index (FICI) (Cryptococcus neoformans [27]): 2.51; fractional inhibitory concentration index (FICI) [28]: 1.46; fractional inhibitory concentration index (FICI) (Cryptococcus neoformans [29]): 4.59
6 | c1ccc(-c2csc(NN=C3CCCC3)n2)cc1 | 1.45 | 2.16 | 3.46 | 4.23 | 3.77 | 3.71 | 2.66 | 4.86 | 2.45 | 2.45 | 1.46 | 2.18 | 4.21 | 1.46 | 1.28 | 2.46 | 2.58 | 1.46 | 1.7 | 1.2 | fractional inhibitory concentration index (FICI) (Cryptococcus neoformans [22]): 2.22; fractional inhibitory concentration index (FICI) [23]: 4.58; fractional inhibitory concentration index (FICI) [24]: 2.48; fractional inhibitory concentration index (FICI) [25]: 1.04; fractional inhibitory concentration index (FICI) [26]: 4.22; fractional inhibitory concentration index (FICI) (Cryptococcus neoformans [27]): 3.36; fractional inhibitory concentration index (FICI) [28]: 2.58; fractional inhibitory concentration index (FICI) (Cryptococcus neoformans [29]): 3.33
